Test results published in ChEMBL document CHEMBL4814076, “Discovery of a Potent and Selective Covalent Inhibitor of Bruton's Tyrosine Kinase with Oral Anti-Inflammatory Activity” (ACS Med Chem Lett, 2021).
Activity calls are given as the source filed them. The calls are words filed in the database; no cut-off is given here.

Columns and labels:
[1] = molecular target: T1, Tyrosine-protein kinase BTK (Homo sapiens, UniProt Q06187); test: Covalent inhibition of recombinant human GST-tagged BTK (2 to 659 end residues) expressed in baculovirus expression system assessed as inhibition constant using NH2-KKKAPFSWYLPEEG as substrate measured every 2 mins for 2 hrs in presence of ATP by microplate reader assay
[2] = molecular target: Tyrosine-protein kinase BTK (Mus musculus, UniProt P35991); test: Inhibition of BTK in C57Bl/6 mouse splenocyte assessed as reduction in anti-IgM-induced CD69 expression incubated for 1 hr followed anti-IgM stimulation and measured after overnight by flow cytometry analysis; assay type: tissue-based
Procedure, shortened: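 Mouse splenocytes stimulated with anti-IgM. CD69 expression measured as the read-out.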

[3] = Inhibition of BTK in Wistar rat whole blood assessed as reduction in anti-IgD-induced B220/CD86+ expression incubated for 1 hr followed anti-IgD stimulation and measured after overnight by flow cytometry analysis; assay type: tissue-based
Procedure, shortened: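 B-cell activation induced by anti-IgD in rat whole blood, read as B220+CD86+ cells.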

[4] = molecular target: T1, Tyrosine-protein kinase BTK; test: Covalent inhibition of recombinant human GST-tagged BTK (2 to 659 end residues) expressed in baculovirus expression system assessed as inactivation constant using NH2-KKKAPFSWYLPEEG as substrate measured every 2 mins for 2 hrs in presence of ATP by microplate reader assay
[5] = molecular target: T1, Tyrosine-protein kinase BTK; test: Covalent inhibition of recombinant human GST-tagged BTK (2 to 659 end residues) expressed in baculovirus expression system assessed as Kinact/Ki ratio using NH2-KKKAPFSWYLPEEG as substrate measured every 2 mins for 2 hrs in presence of ATP by microplate reader assay
[6] = molecular target: T1, Tyrosine-protein kinase BTK; test: Binding affinity to recombinant unphosphorylated human GST-tagged BTK kinase domain (389 to 659 residues) expressed in insect cells incubated for 1 hr by Lanthascreen assay
[7] = Half life of the compound at 25 degreeC; assay type: physicochemical
[8] = molecular target: T1, Tyrosine-protein kinase BTK; test: Time dependent inhibition of recombinant human GST-tagged BTK (2 to 659 end residues) expressed in baculovirus expression system using NH2-KKKAPFSWYLPEEG as substrate measured every 2 mins for 2 hrs in presence of ATP by microplate reader assay
[9] = Half life in human pooled liver microsomes at 1 uM measured up to 60 mins in presence of NADPH by LC-MS/MS analysis; assay type: ADME, Microsome

T1 sequence (Q06187 whole entry): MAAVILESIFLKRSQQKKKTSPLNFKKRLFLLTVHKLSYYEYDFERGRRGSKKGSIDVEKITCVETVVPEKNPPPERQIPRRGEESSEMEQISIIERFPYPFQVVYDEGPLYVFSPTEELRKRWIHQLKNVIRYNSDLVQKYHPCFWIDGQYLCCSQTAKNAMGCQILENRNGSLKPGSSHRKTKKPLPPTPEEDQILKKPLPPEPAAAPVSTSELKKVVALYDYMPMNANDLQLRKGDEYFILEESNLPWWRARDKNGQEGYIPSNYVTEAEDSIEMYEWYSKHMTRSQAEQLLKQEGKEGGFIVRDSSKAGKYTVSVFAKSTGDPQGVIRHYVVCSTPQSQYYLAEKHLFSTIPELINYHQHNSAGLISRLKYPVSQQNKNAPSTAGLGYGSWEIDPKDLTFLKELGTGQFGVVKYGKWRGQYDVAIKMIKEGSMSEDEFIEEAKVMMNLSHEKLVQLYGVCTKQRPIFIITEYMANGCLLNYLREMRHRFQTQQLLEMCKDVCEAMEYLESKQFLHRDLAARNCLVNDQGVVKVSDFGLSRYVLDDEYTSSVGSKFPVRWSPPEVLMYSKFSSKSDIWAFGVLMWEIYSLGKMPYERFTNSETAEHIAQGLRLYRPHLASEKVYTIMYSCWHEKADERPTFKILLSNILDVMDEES
Chain of Tyrosine-protein kinase BTK (Mus musculus, UniProt P35991) (P35991 whole entry): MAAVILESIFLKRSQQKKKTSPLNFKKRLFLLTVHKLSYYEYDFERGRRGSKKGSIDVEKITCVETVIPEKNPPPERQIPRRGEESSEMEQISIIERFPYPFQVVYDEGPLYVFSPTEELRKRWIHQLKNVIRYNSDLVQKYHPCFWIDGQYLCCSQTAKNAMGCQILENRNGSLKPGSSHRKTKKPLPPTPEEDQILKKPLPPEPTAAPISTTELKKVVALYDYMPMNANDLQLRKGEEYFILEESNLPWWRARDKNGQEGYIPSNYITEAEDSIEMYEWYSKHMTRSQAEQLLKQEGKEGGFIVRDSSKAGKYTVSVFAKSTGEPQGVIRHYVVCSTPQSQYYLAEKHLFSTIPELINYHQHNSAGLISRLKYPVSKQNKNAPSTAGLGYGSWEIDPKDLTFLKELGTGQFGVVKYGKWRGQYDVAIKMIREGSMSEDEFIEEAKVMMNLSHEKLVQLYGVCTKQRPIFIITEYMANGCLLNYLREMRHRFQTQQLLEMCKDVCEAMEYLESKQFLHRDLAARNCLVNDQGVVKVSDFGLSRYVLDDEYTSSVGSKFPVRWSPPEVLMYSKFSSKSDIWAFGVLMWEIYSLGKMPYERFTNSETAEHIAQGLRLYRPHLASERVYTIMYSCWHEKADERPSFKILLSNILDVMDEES

Ki [1] [µM]	IC50 [2] [µM]	IC50 ([3]; Rattus norvegicus, Blood, 1 h) [µM]	Kinact [4] [s⁻¹]	Ratio [5] [M⁻¹ s⁻¹]	SMILES	also measured
0.141	0.13	1.74			C=CC(=O)N1CC(NC(=O)c2sc3nccc4c3c2NC(=O)N4c2ccc(Oc3ccccc3)cc2C)C1	
0.0123	0.013	0.22			C=CC(=O)N1CCC[C@@H](NC(=O)c2sc3nccc4c3c2NC(=O)N4c2ccc(Oc3ccccc3)cc2Cl)C1	
0.0519	0.0076	0.21			C=CC(=O)NCCNC(=O)c1sc2nccc3c2c1NC(=O)N3c1ccc(Oc2ccccc2)cc1C	
1.85			0.000177	95.7	C=CC(=O)N1CCC[C@@H](NC(=O)c2sc3nccc4c3c2NC(=O)N4c2ccc(Oc3ccccc3)cc2C(F)(F)F)C1	
					CCC(=O)N1CCC[C@@H](NC(=O)c2sc3nccc4c3c2NC(=O)N4c2ccc(OC(C)C)cc2)C1	IC50 [6]: 6.6 µM
0.15	0.4				C=CC(=O)N1CCC[C@@H](NC(=O)c2sc3nccc4c3c2NC(=O)N4c2ccc(Oc3ccccc3)cc2C)C1 (stereo in doubt; 16)	IC50 [3]: 2.45 µM
					O=C(N[C@@H]1CCCNC1)c1sc2nccc3c2c1NC(=O)N3c1ccc(Oc2ccccc2)cc1F	half-life [7]: 46 h
0.0092	0.02	0.18			C=CC(=O)N1CCC[C@@H](NC(=O)c2sc3nccc4c3c2NC(=O)N4c2ccc(Oc3ccccc3)cc2F)C1	
0.337	0.042	0.46			C=CC(=O)N1CCC[C@@H](NC(=O)c2sc3nccc4c3c2NC(=O)N4c2ccc(OC(C)C)cc2C)C1	
4.22			0.000256	60.7	C=CC(=O)N1CCC[C@@H](NC(=O)c2sc3nccc4c3c2NC(=O)N4c2ccc(OC(C)C)cc2)C1	IC50 [6]: 0.12 µM; inhibition [8]: Active
0.0148	0.08	0.1	0.000257	17400	C=CC(=O)N[C@H]1CCC[C@H]1NC(=O)c1sc2nccc3c2c1NC(=O)N3c1ccc(Oc2ccccc2)cc1C	
0.217	0.03	0.64			C=CC(=O)N1CC[C@H](NC(=O)c2sc3nccc4c3c2NC(=O)N4c2ccc(Oc3ccccc3)cc2C)C1	
3.29			0.000222	67.5	C=CC(=O)N1CCC[C@@H](NC(=O)c2sc3nccc4c3c2NC(=O)N4c2cc(OC(C)C)ccc2C)C1	
1.58			0.000573	363	C=CC(=O)N1CCC[C@@H](NC(=O)c2sc3nccc4c3c2NC(=O)N4c2ccccc2C)C1	
					CC(C)Oc1ccc(N2C(=O)Nc3c(C(=O)N[C@@H]4CCCNC4)sc4nccc2c34)cc1	IC50 [6]: 3.5 µM
6.42			0.000807	126	C=CC(=O)N1CCC[C@@H](NC(=O)c2sc3nccc4c3c2NC(=O)N4c2ccccc2)C1	
0.00481	0.019				C=CC(=O)N1CCC[C@@H](NC(=O)c2sc3nccc4c3c2NC(=O)N4c2ccc(Oc3ccccc3)cc2C)C1 (stereo in doubt; 17)	IC50 [3]: 0.14 µM; half-life at 1 µM [9]: < 4 min
0.0117	0.0079	0.13			C=CC(=O)C[C@@H]1CC[C@@H](NC(=O)c2sc3nccc4c3c2NC(=O)N4c2ccc(Oc3ccccc3)cc2C)C1	
